Ins promoter up – MIN6 insulin promoter up-regulation. MIN6 insulin promoter-GFP reporter, high-content imaging; active compounds read high. z-score at 5 µM. 190,000 tested, 0.3% active. AID 1625;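 active = z-score above 3 at 5 µM with at least 500 cells counted in the well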
Autophagy mod – autophagy modulation, high-content screen | calls only at 10 µM (by protocol) | 190,000 tested, 0.98% active | MEF GFP-LC3 puncta imaging; test concentration mostly 10 µM;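 active = percentage of spot-positive cells more than 3 SD above its plate mean, without a fluorescence outlier flag or 80% toxicity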
INS promoter inh – TRM-6 insulin promoter activity inhibition. TRM-6 cells (human fetal islet line), insulin promoter-eGFP reporter, imaging; reporter expression induced with tamoxifen. AID 1273. inhibition, % at 2 µM. 130,000 tested, 0.9% active;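 active = inhibition above the mean plus 3 SD, with well images judged a real hit on visual review, cut at about 60% in these data, passing the limit was not always enough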
Dynein transport – dynein cargo transport inhibition; 220,000 tested, 0.47% active; z-score, hits read low; 3617.4 mouse cells, GR-EGFP nuclear translocation imaging; test concentration mostly 20 µM; stimulated with dexamethasone, 1 µM; active compounds read low;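 active = plate z-score of nuclear minus cytoplasmic receptor signal below a set negative limit, without overly bright fluorescence or cell loss, cut at about -3.5 in these data, passing the limit was not always enough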;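 note: z-score of nuclear minus cytoplasmic ring GR-EGFP intensity difference per well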
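Medium: Induction medium lacking tetracycline, stripped serum | Probe or stimulus: 1.0 µM final dexamethasone stimulus | Schedule: 48 h induction, then 1 h compound, then 30 min agonist, 37 °C | Signal: Automated 10x imaging of fixed Hoechst-stained cells | Evaluation: Per-cell GR-EGFP intensity, nucleus versus surrounding cytoplasmic ring, well-averaged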
Hits are given with their value. Compounds with a hit are over-represented: about 2% of the library has one in this group of screens.

What do the screens show for `COC(=O)c1cc(=O)n(Cc2ccc(OC)cc2)c(=NCc2ccc(OC)cc2)s1`?
Ins promoter up: inactive; Autophagy mod: inactive; Dynein transport: inactive

How did CC(C)C(=O)Nc1ccc(S(=O)(=O)Nc2ccccn2)cc1 do in these assays?
Ins promoter up: inactive; Autophagy mod: inactive; Dynein transport: inactive

How did Cc1cccc(OCCN2C(=O)C(=O)c3cc(C)ccc32)c1 do in these assays?
Ins promoter up: inactive; Autophagy mod: active; INS promoter inh: inactive; Dynein transport: inactive

How did Cc1cc(NC(=O)c2cccs2)n(-c2nc3ccccc3[nH]2)n1 do in these assays?
Ins promoter up: inactive; Autophagy mod: inactive; Dynein transport: inactive

How did COc1ccc(/C=N/n2cncn2)cc1Cn1nc(C)c([N+](=O)[O-])c1C do in these assays?
Ins promoter up: inactive; Dynein transport: inactive

What do the screens show for `Cc1ccc(NC(=O)C2=C(c3ccccc3)S(=O)(=O)CCS2(=O)=O)cc1`?
Ins promoter up: inactive; Autophagy mod: inactive; INS promoter inh: inactive; Dynein transport: inactive

What do the screens show for `CCOc1ccc(CCNC(=O)c2cccc(C#N)c2)cc1OCC`?
Ins promoter up: inactive; Autophagy mod: inactive; INS promoter inh: inactive; Dynein transport: inactive

How did COc1cc2c(cc1N/C=C(\C#N)c1nc(-c3ccccc3)cs1)oc1ccccc12 do in these assays?
Autophagy mod: active; INS promoter inh: inactive; Dynein transport: inactive

How did O=C1/C(=C/c2c[nH]c3ccccc23)CCC/C1=C\c1c[nH]c2ccccc12 do in these assays?
Ins promoter up: 4.6; Autophagy mod: inactive; Dynein transport: inactive

Results for CCC(=O)c1ccc(SC(=O)N(C)C)cc1O ?
Ins promoter up: inactive; Dynein transport: inactive

Results for CS(=O)(=O)N(CC(=O)Nc1ccc(S(=O)(=O)N2CCCC2)cc1)c1ccccc1 ?
Ins promoter up: inactive; Autophagy mod: inactive; Dynein transport: inactive

Results for O=C(NCc1ccco1)c1cc2ccccc2c(=O)o1 ?
Ins promoter up: inactive; Autophagy mod: inactive; INS promoter inh: 78.6; Dynein transport: inactive

Results for O=C(Nc1ccc(Cl)cc1)c1cc2c(cc1O)[nH]c1ccccc12 ?
Ins promoter up: inactive; Dynein transport: inactive

What do the screens show for `CC1(C)CC(CCC(=O)NC(=S)Nc2ccccc2Cl)C(=O)O1` (stereo not drawn)?
Ins promoter up: inactive; Autophagy mod: inactive; Dynein transport: inactive

How did Cc1ccc(-n2ncc(C(=O)Nc3cc(Cl)cc(Cl)c3)c2C2CCNCC2)cc1C do in these assays?
Ins promoter up: inconclusive; Autophagy mod: active; Dynein transport: inactive

Results for C=C1c2ccccc2NC(=S)N1Cc1ccc2c(c1)OCO2 ?
Ins promoter up: inactive; Autophagy mod: inactive; INS promoter inh: inactive; Dynein transport: inactive

Results for Cc1[nH]n(-c2ccccc2)c(=O)c1C=Nc1cccc2cccnc12 ?
Ins promoter up: inactive; Autophagy mod: active; INS promoter inh: inactive; Dynein transport: inactive

What do the screens show for `COc1ccc(CC(=O)NNC(=S)NCC2CC2)cc1OC`?
Ins promoter up: inactive; Dynein transport: inactive

What do the screens show for `CCc1ccc(NC(=O)c2cc(C)on2)cc1`?
Ins promoter up: inactive; Autophagy mod: inactive; INS promoter inh: inactive; Dynein transport: inactive

What do the screens show for `Cc1ccc(S(=O)(=O)n2c3ccc(Cl)cc3c3nc(C)sc32)cc1`?
Ins promoter up: inactive; Autophagy mod: inactive; INS promoter inh: 80.0; Dynein transport: inactive

What do the screens show for `CCOC(=O)C1=C(c2ccccc2)NC(SCC(=O)Nc2cccc(C)c2)=C(C#N)C1c1ccco1` (stereo not drawn)?
Ins promoter up: inactive; Autophagy mod: active; Dynein transport: inactive

How did COc1ccccc1-c1cc(C(F)(F)F)nc(S(=O)(=O)CCCC(=O)NCc2ccc(F)cc2)n1 do in these assays?
Ins promoter up: inactive; Autophagy mod: inactive; INS promoter inh: inactive; Dynein transport: inactive

What do the screens show for `O=C(Nc1ccc(NC(=S)NC(=O)C(c2ccccc2)c2ccccc2)cc1)c1ccccc1`?
Autophagy mod: inactive; INS promoter inh: inactive; Dynein transport: inactive

What do the screens show for `NC(=O)c1c(NC(=O)C2COc3ccccc3O2)sc2c1CCN(Cc1ccccc1)C2` (stereo not drawn)?
Ins promoter up: inactive; Autophagy mod: active; INS promoter inh: inactive; Dynein transport: inactive

Results for O=C(Oc1c(Cl)cc(Cl)c2cccnc12)c1ccco1 ?
Ins promoter up: inactive; Autophagy mod: inactive; INS promoter inh: 67.9; Dynein transport: inactive

Results for CCNCC(=O)Nc1ccc(N2CCOCC2)cc1 ?
Ins promoter up: inactive; Autophagy mod: active; Dynein transport: inactive

Results for O=C(Cn1c(NCCO)nc2ccccc21)NCC1CCCO1 (stereo not drawn) ?
Ins promoter up: inactive; Autophagy mod: active; Dynein transport: inactive

Assay outcomes: PubChem BioAssay, several laboratories
